The target in test [1] is T1, von Hippel-Lindau disease tumor suppressor/Protein arginine N-methyltransferase 5 (Homo sapiens, UniProt O14744+P40337). Nature of the test: Induction of VHL-mediated PRMT5 degradation in human MCF7 cells at 5 uM incubated for 6 days by Western blot analysis. The note with it: time 6.0 day. It is filed as cell-based. An outline of the steps:
(§1)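 MCF-7 cells treated 6 d (0.2, 1 and 5 μM for initial screen, or indicated concentrations). RIPA lysates immunoblotted for PRMT5. Band intensity quantified by densitometry to derive DC50 and Dmax as mean ± SD from three independent experiments; screening blots representative of at least two.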
In general terms: A western blot detects proteins with antibodies after separation by electrophoresis.

Test [2] deals with MCF7. Nature of the test: Antiproliferative activity against human MCF7 cells at 0.1 to 10 uM incubated for 6 days by CellTiter-Glo assay. It is filed as functional, cell-based. The note with it: dose microM 0.1-10, time 6.0 day. An outline of the steps: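 MCF-7 in DMEM + 10% FBS at 37 °C, 5% CO2. Cells exposed to graded concentrations for 6 d, medium with compound refreshed every other day. CellTiter-Glo luminescence, expressed as viability relative to DMSO control; mean ± SD, n = 3.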

For test [3], the target named is PRMT5/MEP50 complex (Homo sapiens) (UniProt O14744+Q9BQA1). Nature of the test: Inhibition of human PRMT5/MEP50 assessed as reduction in methyltransferase activity at 5 uM using histone 4 peptide as substrate in presence of [3H]SAM incubated for 30 mins. The class given is protein-complex assay.
The target of test [4] is T1, von Hippel-Lindau disease tumor suppressor/Protein arginine N-methyltransferase 5. Briefly: Induction of VHL-mediated PRMT5 degradation in human MCF7 cells at 0.2 to 5 uM incubated for 6 days by Western blot analysis. Conditions: dose microM 0.2-5, time 6.0 day. It is filed as cell-based. The procedure, abridged: as §1
Test [5] deals with Jurkat. Briefly: Antiproliferative activity against human Jurkat cells assessed as reduction in cell viability at 0.1 to 10 uM supplemented with fresh medium containing compound every other day for 6 days by CellTiter-Glo assay. It is filed as functional, cell-based. The note with it: dose microM 0.1-10, time 6.0 day. An outline of the steps:
(§2)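 HeLa, A549 and A172 grown in DMEM + 10% FBS; Jurkat in RPMI 1640 + 10% FBS; all at 37 °C, 5% CO2. Cells seeded, then treated 6 d with test agent, medium plus compound renewed every other day. Viability read by CellTiter-Glo and normalized to DMSO-treated cells; mean ± SD, n = 3.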

Test [6] relates to A 172. Briefly: Antiproliferative activity against human A172 cells assessed as reduction in cell viability at 0.1 to 10 uM supplemented with fresh medium containing compound every other day for 6 days by CellTiter-Glo assay. It is filed as functional, cell-based. The note with it: dose microM 0.1-10, time 6.0 day. An outline of the steps: as §2
A general note: Cellular ATP, detected with luciferase, serves as a proxy for viable cell number.

For test [7], the system named is A549. Briefly: Antiproliferative activity against human A549 cells assessed as reduction in cell viability at 0.1 to 10 uM supplemented with fresh medium containing compound every other day for 6 days by CellTiter-Glo assay. The note with it: dose microM 0.1-10, time 6.0 day. It is filed as functional, cell-based. An outline of the steps:
as §2

Test [8] relates to HeLa. Nature of the test: Antiproliferative activity against human HeLa cells assessed as reduction in cell viability at 0.1 to 10 uM supplemented with fresh medium containing compound every other day for 6 days by CellTiter-Glo assay. The class given is functional, cell-based. The note with it: dose microM 0.1-10, time 6.0 day. The procedure, abridged:
as §2

Test [9] has as its target T1, von Hippel-Lindau disease tumor suppressor/Protein arginine N-methyltransferase 5. Briefly: Induction of VHL-mediated PRMT5 degradation in human MCF7 cells assessed as reduction in SDMA level incubated for 6 days by Western blot analysis. The class given is cell-based. The note with it: dose microM 0.1-3, time 6.0 day. An outline of the steps:
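SDMA read-out: MCF-7 cells given 0.1, 0.3, 1 or 3.0 μM for 6 d; global symmetric dimethylarginine detected on western blot with anti-SDMA antibody.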

The values below come from ChEMBL document CHEMBL4725349, “Discovery of First-in-Class Protein Arginine Methyltransferase 5 (PRMT5) Degraders” (J Med Chem, 2020).

For orientation: inhibition means the drop in the measured response relative to a control, in per cent.

SMILES strings stand for the structures. The source made the active and inactive calls. No cut-off for these calls is given here.

T1 sequence (O14744 whole entry, looked up): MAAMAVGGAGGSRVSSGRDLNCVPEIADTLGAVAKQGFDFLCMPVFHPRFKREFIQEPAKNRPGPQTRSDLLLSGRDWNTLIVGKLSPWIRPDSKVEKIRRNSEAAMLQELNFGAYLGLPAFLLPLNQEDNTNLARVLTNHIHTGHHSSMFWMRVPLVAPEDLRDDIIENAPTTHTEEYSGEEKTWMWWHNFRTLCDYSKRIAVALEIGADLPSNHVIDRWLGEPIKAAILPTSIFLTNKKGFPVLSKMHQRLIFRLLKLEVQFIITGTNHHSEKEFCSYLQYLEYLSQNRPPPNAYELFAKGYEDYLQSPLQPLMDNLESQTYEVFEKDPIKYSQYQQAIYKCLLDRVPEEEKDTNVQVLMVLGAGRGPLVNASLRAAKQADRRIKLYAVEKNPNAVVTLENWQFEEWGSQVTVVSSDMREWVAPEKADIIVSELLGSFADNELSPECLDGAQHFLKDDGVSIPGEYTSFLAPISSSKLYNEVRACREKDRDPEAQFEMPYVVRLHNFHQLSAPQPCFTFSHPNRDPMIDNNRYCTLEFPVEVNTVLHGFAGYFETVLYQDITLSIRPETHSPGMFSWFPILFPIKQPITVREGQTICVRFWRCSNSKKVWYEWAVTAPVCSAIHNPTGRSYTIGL
T1 sequence (P40337 whole entry, looked up): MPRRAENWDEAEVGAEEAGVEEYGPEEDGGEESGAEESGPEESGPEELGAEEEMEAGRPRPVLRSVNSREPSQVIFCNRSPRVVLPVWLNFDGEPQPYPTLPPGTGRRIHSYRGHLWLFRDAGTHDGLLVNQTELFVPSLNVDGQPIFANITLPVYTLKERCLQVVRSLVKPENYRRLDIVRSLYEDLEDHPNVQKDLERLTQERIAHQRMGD

For the compound `Cc1ncsc1-c1ccc([C@H](C)NC(=O)[C@@H]2C[C@@H](O)CN2C(=O)[C@@H](NC(=O)COCCOCCOCCOCCOCC(=O)N2CC(Nc3cc(C(=O)NC[C@H](O)CN4CCCCC4)ncn3)C2)C(C)(C)C)cc1`, the outcome in test [1] and in [2] was inactive. Besides, in test [3], the inhibition was determined as 58%.

Regarding `Cc1ncsc1-c1ccc(CNC(=O)[C@@H]2C[C@@H](O)CN2C(=O)[C@@H](NC(=O)CCCCCCCCCC(=O)N2CC(Nc3cc(C(=O)NC[C@H](O)CN4CCc5ccccc5C4)ncn3)C2)C(C)(C)C)cc1`, the outcome in [4] was inactive.

Consider `Cc1ncsc1-c1ccc(CNC(=O)[C@@H]2C[C@@H](O)CN2C(=O)[C@@H](NC(=O)CCOCCOCCC(=O)N2CC(Nc3cc(C(=O)NC[C@H](O)CN4CCc5ccccc5C4)ncn3)C2)C(C)(C)C)cc1`, for which the outcome in test [4] was inactive.

For `O=C(NC[C@H](O)CN1CCc2ccccc2C1)c1cc(NC2COC2)ncn1`, the result in [5], in test [6], in test [7] and in [8] was Active. In addition, the outcome in [1] was inactive. Further, the Activity entry in test [9] is “Dose-dependent effect”.
